≈ marks a conversion by molar mass, not a printed value. Calls of active or inactive are those of the source. No cut-off for these calls is given here.
Experiments:
[1] = Therapeutic index, ratio of MHC10 for human RBC to geometric mean of peptide MIC for Escherichia coli O157:H7 CICC 21530; assay type: toxicity; conditions: human red blood cells (RBC), pooled result: one value given for 11 cell lines, strains, targets or settings, read-out: TI
How it was run: (§1)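 Therapeutic index = MHC (peptide concentration giving 10% hemolysis of human RBCs, 1 h, 37 °C, A540) divided by geometric mean of MICs from broth microdilution (10^5 CFU/mL in MHB, 37 °C, 18-24 h, OD492).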

Salmonella enterica = assay: Antibacterial activity against Salmonella choleraesuis ATCC 13312 assessed as bacterial growth inhibition incubated for 18 to 24 hrs by broth dilution method; assay type: functional; conditions: time 18-24 hrs
How it was run: (§2)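 Log-phase bacteria grown at 37 °C in MHB, diluted to 10^5 CFU/mL, mixed 1:1 with serial peptide dilutions (peptide diluted in 0.01% acetic acid, 0.2% BSA); 37 °C for 18-24 h. MIC read by OD492 as lowest concentration giving no growth; mean of 3-5 independent experiments.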

Cell membrane [2] = assay: Induction of cell membrane depolarization in Escherichia coli O157:H7 CICC 21530 assessed as increase in fluorescence intensity at 0.5 to 2 times MIC preincubated for 90 mins followed by KCl addition and measured after 15 to 30 mins by DiSC3-5 staining based fluorescence spectroscopic technique; assay type: subcellular; conditions: time 105-120 min
RAW264.7 = assay: Cytotoxicity against mouse RAW264.7 cells assessed as increase in cell viability at 64 uM incubated for 24 hrs by MTT assay relative to control; assay type: cell-based; conditions: raw264.7, 24 h
How it was run: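 RAW264.7 macrophages were grown in DMEM with 10% FBS, 2 mM glutamine and penicillin/streptomycin at 37 °C in 5% CO2. Cells seeded at 1.0-2.0 × 10^4 per well and treated with peptide (final 0.25-64 µM) for 24 h at 37 °C. MTT at 0.5 mg/mL added for 4 h, formazan dissolved in DMSO, read at 570 nm.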

Vibrio parahaemolyticus = assay: Antibacterial activity against Vibrio parahaemolyticus CICC 21617 assessed as bacterial growth inhibition incubated for 18 to 24 hrs by broth dilution method; assay type: functional; conditions: time 18-24 hrs
How it was run: (§3)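 Log-phase cells (grown overnight at 37 °C, subcultured in MHB) diluted to 10^5 CFU/mL in MHB and mixed 1:1 with serial peptide dilutions prepared in 0.01% acetic acid/0.2% BSA. Incubated 37 °C for 18-24 h. MIC is the lowest concentration giving no growth by OD492. Reported as the average of 3-5 independent experiments.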

Salmonella paratyphi [3] = assay: Antibacterial activity against Salmonella paratyphi C CICC 21512 assessed as bacterial growth inhibition incubated for 18 to 24 hrs by microtiter broth dilution method; assay type: functional; conditions: Salmonella enterica, time 18-24 hrs; how it was run: as §2
Salmonella enteritidis = assay: Antibacterial activity against Salmonella enteritidis CICC 21527 assessed as bacterial growth inhibition incubated for 18 to 24 hrs by microtiter broth dilution method; assay type: functional, Salmonella enterica subsp. enterica serovar Enteritidis; conditions: Salmonella enterica, time 18-24 hrs; how it was run: as §3
Pseudomonas fluorescens = assay: Antibacterial activity against Pseudomonas fluorescens CICC 21620 assessed as bacterial growth inhibition incubated for 18 to 24 hrs by microtiter broth dilution method; assay type: functional; conditions: time 18-24 hrs; how it was run: as §3
[4] = tested on: Salmonella enterica subsp. enterica serovar Paratyphi B; assay: Antibacterial activity against Salmonella paratyphi B CICC 21495 assessed as bacterial growth inhibition incubated for 18 to 24 hrs by microtiter broth dilution method; assay type: functional; conditions: time 18-24 hrs; how it was run: as §2
[5] = Hemolytic activity against human red blood cells assessed as hemoglobin release at 64 uM measured after 1 hr by microplate reader analysis relative to control; assay type: ADME, cell-based, Erythrocyte; conditions: read-out: Activity
How it was run: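 Fresh heparinized human RBCs washed in 10 mM PBS pH 7.4, ~1% (v/v) suspension mixed 1:1 with peptide in PBS, 1 h at 37 °C; after centrifugation, supernatant absorbance at 540 nm. Percent hemolysis relative to PBS (0%) and 0.1% Triton X-100 (100%).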

Micrococcus luteus = assay: Antibacterial activity against Micrococcus luteus CMCC 28001 assessed as bacterial growth inhibition incubated for 18 to 24 hrs by microtiter broth dilution method; assay type: functional; conditions: time 18-24 hrs; how it was run: as §3
Shigella flexneri = assay: Antibacterial activity against Shigella flexneri CMCC 51571 assessed as bacterial growth inhibition incubated for 18 to 24 hrs by microtiter broth dilution method; assay type: functional; conditions: time 18-24 hrs; how it was run: as §3
Erythrocyte = assay: Hemolytic activity against human red blood cells assessed as concentration required to cause 10% hemoglobin release measured after 1 hr by microplate reader analysis; assay type: ADME, cell-based
How it was run: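 Fresh heparinized human RBCs washed three times in 10 mM PBS pH 7.4 and resuspended to about 1% (v/v) (5.4 × 10^8 cells/mL). Mixed 1:1 with peptide in PBS for 1 h at 37 °C, then centrifuged. Supernatant hemoglobin read at A540. PBS set as 0% and 0.1% Triton X-100 as 100% hemolysis. MHC is the concentration causing 10% hemolysis.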

Bacillus cereus = assay: Antibacterial activity against Bacillus cereus CMCC 63301 assessed as bacterial growth inhibition incubated for 18 to 24 hrs by microtiter broth dilution method; assay type: functional; conditions: time 18-24 hrs; how it was run: as §3
Cell membrane [6] = assay: Induction of inner membrane permeabilization in Escherichia coli O157:H7 CICC 21530 assessed as cytoplasmic beta-galactosidase release at 1 times MIC using ONPG as substrate by […]; assay type: subcellular
Bacillus pumilus = assay: Antibacterial activity against Bacillus pumilus CMCC 63202 assessed as bacterial growth inhibition incubated for 18 to 24 hrs by microtiter broth dilution method; assay type: functional; conditions: time 18-24 hrs; how it was run: as §3
Salmonella paratyphi [7] = assay: Antibacterial activity against Salmonella paratyphi A CICC 20501 assessed as bacterial growth inhibition incubated for 18 to 24 hrs by microtiter broth dilution method; assay type: functional, Salmonella enterica subsp. enterica serovar Paratyphi A; conditions: Salmonella enterica, time 18-24 hrs; how it was run: as §2
Candida albicans = assay: Antifungal activity against Candida albicans ATCC 10231 assessed as fungal growth inhibition incubated for 18 to 24 hrs by microtiter broth dilution method; assay type: functional; conditions: time 18-24 hrs; how it was run: as §3
[8] = Therapeutic index, ratio of MHC10 for human RBC to geometric mean of peptide MIC for Staphylococcus aureus ATCC 29213; assay type: toxicity; conditions: human red blood cells (RBC), pooled result: one value given for 9 cell lines, strains, targets or settings, read-out: TI; how it was run: as §1
Salmonella typhimurium = assay: Antibacterial activity against Salmonella typhimurium CMCC 51005 assessed as bacterial growth inhibition incubated for 18 to 24 hrs by microtiter broth dilution method; assay type: functional, Salmonella enterica subsp. enterica serovar Typhimurium; conditions: Salmonella enterica, time 18-24 hrs; how it was run: as §3
Staphylococcus aureus [9] = assay: Antibacterial activity against Staphylococcus aureus GIM 1.160 assessed as bacterial growth inhibition incubated for 18 to 24 hrs by microtiter broth dilution method; assay type: functional; conditions: time 18-24 hrs; how it was run: as §3
Escherichia coli [10] = assay: Antibacterial activity against Escherichia coli ATCC 35150 assessed as bacterial growth inhibition incubated for 18 to 24 hrs by microtiter broth dilution method; assay type: functional; conditions: time 18-24 hrs; how it was run: as §3
Escherichia coli [11] = assay: Antibacterial activity against Escherichia coli O157:H7 CICC 21530 assessed as bacterial growth inhibition incubated for 18 to 24 hrs by microtiter broth dilution method; assay type: functional; conditions: time 18-24 hrs; how it was run: as §2
Escherichia coli [12] = assay: Antibacterial activity against Escherichia coli ATCC 25922 assessed as bacterial growth inhibition incubated for 18 to 24 hrs by microtiter broth dilution method; assay type: functional; conditions: time 18-24 hrs; how it was run: as §3
Staphylococcus aureus [13] = assay: Antibacterial activity against methicillin resistant Staphylococcus aureus ATCC 43300 assessed as bacterial growth inhibition incubated for 18 to 24 hrs by microtiter broth dilution method; assay type: functional; conditions: time 18-24 hrs; how it was run: as §2

With CC[C@H](C)[C@H](NC(=O)CN)C(=O)NCC(=O)N[C@@H](C)C(=O)N[C@H](C(=O)N[C@@H](CC(C)C)C(=O)N[C@@H](CCCCN)C(=O)N[C@H](C(=O)N[C@@H](CC(C)C)C(=O)N[C@H](C(=O)N[C@H](C(=O)NCC(=O)N[C@@H](CC(C)C)C(=O)N1CCC[C@H]1C(=O)N[C@@H](C)C(=O)N[C@@H](CC(C)C)C(=O)N[C@H](C(=O)N[C@@H](CO)C(=O)N[C@@H](Cc1c[nH]c2ccccc12)C(=O)N[C@H](C(=O)N[C@@H](CCCCN)C(=O)N[C@@H](CCCNC(=N)N)C(=O)N[C@@H](CCCCN)C(=O)N[C@@H](CCCNC(=N)N)C(=O)N[C@@H](CCC(N)=O)C(=O)N[C@@H](CCC(N)=O)C(N)=O)[C@@H](C)CC)[C@@H](C)CC)[C@@H](C)O)[C@@H](C)O)C(C)C)C(C)C [MELITTIN] the selectivity ratio [1] was 0.44, the MIC (Salmonella enterica) was 0.7 µM (≈ 1.99 µg/mL) and the Activity (Cell membrane [2]) was “Active”. It also gave an Activity (RAW264.7) of 1.85%, an MIC (Vibrio parahaemolyticus) of 1.41 µM (≈ 4.01 µg/mL) and an MIC (Salmonella paratyphi [3]) of 0.7 µM (≈ 1.99 µg/mL). The MIC (Salmonella enteritidis) was 1.41 µM (≈ 4.01 µg/mL), the MIC (Pseudomonas fluorescens) was 1.41 µM (≈ 4.01 µg/mL) and the MIC [4] was 0.35 µM (≈ 0.996 µg/mL). It also gave a hemolysis at 1 h, 64 µM [5] of 63.7%, an MIC (Micrococcus luteus) of 0.7 µM (≈ 1.99 µg/mL) and an MIC (Shigella flexneri) of 0.7 µM (≈ 1.99 µg/mL). The MHC10 (Erythrocyte) was 0.35 µM, the MIC (Bacillus cereus) was 1.41 µM (≈ 4.01 µg/mL) and the Activity (Cell membrane [6]) was “Active”. It also gave an MIC (Bacillus pumilus) of 0.35 µM (≈ 0.996 µg/mL), an MIC (Salmonella paratyphi [7]) of 0.7 µM (≈ 1.99 µg/mL) and an MIC (Candida albicans) of 2.81 µM (≈ 8 µg/mL). For the same molecule, the selectivity ratio [8] was 0.43.
In the case of CN[C@H](CC(C)C)C(=O)N[C@H]1C(=O)N[C@@H](CC(N)=O)C(=O)N[C@H]2C(=O)N[C@H]3C(=O)N[C@H](C(=O)N[C@H](C(=O)O)c4cc(O)cc(O)c4-c4cc3ccc4O)[C@H](O)c3ccc(c(Cl)c3)Oc3cc2cc(c3O[C@@H]2O[C@H](CO)[C@@H](O)[C@H](O)[C@H]2O[C@H]2C[C@](C)(N)[C@H](O)[C@H](C)O2)Oc2ccc(cc2Cl)[C@H]1O [VANCOMYCIN], the MIC (Salmonella enterica) is reported as > 88.3 µM, the MIC (Vibrio parahaemolyticus) is reported as 88.3 µM (≈ 128 µg/mL) and the MIC (Salmonella paratyphi [3]) is reported as 88.3 µM (≈ 128 µg/mL). The MIC (Salmonella enteritidis) was 44.2 µM (≈ 64 µg/mL), the MIC (Pseudomonas fluorescens) was 0.35 µM (≈ 0.507 µg/mL) and the MIC [4] was 88.3 µM (≈ 128 µg/mL). For the same molecule, the MIC (Micrococcus luteus) was 0.69 µM (≈ 1 µg/mL), the MIC (Shigella flexneri) was 88.3 µM (≈ 128 µg/mL) and the MHC10 (Erythrocyte) was > 88.32 µM. For the same molecule, the MIC (Bacillus cereus) was 0.17 µM (≈ 0.246 µg/mL), the MIC (Salmonella typhimurium) was > 88.3 µM and the MIC (Staphylococcus aureus [9]) was 1.38 µM (≈ 2 µg/mL). For the same molecule, the MIC (Escherichia coli [10]) was > 88.3 µM, the MIC (Escherichia coli [11]) was > 88.3 µM and the MIC (Bacillus pumilus) was 0.35 µM (≈ 0.507 µg/mL). The MIC (Escherichia coli [12]) was 88.3 µM (≈ 128 µg/mL), the MIC (Salmonella paratyphi [7]) was > 88.3 µM and the MIC (Candida albicans) was > 88.3 µM. For the same molecule, the MIC (Staphylococcus aureus [13]) was 1.38 µM (≈ 2 µg/mL).

— ChEMBL document CHEMBL4765236, “Insights into the Antimicrobial Activity and Cytotoxicity of Engineered α-Helical Peptide Amphiphiles” (J Med Chem, 2016)
